Activity calls are given as the source filed them. No cut-off for these calls is given here.
Assays:
[1] = molecular target: T1, MAP/microtubule affinity-regulating kinase 4 (Homo sapiens) (UniProt Q96L34); assay: Inhibition of recombinant human MARK4 at 10 uM incubated for 2 hrs by [gamma32P]ATP assay
T1 sequence (whole entry): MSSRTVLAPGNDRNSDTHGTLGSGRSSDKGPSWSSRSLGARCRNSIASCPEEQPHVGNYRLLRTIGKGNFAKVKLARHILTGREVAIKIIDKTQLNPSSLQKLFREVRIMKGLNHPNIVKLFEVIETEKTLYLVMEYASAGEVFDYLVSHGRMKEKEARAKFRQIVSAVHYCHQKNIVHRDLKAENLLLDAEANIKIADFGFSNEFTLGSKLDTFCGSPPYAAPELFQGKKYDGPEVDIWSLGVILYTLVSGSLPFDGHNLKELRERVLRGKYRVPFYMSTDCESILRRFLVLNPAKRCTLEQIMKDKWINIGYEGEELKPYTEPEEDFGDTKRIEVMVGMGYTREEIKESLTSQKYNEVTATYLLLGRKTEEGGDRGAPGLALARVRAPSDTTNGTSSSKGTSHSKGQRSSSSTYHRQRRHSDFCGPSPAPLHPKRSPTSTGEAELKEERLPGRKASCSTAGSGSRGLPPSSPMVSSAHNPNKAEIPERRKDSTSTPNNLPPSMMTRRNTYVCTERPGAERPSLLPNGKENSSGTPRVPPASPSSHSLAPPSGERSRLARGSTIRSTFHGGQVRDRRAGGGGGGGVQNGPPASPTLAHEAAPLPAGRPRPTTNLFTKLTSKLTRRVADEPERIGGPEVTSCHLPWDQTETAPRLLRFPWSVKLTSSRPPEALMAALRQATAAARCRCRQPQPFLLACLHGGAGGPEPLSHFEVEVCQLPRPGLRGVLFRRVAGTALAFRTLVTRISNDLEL
How it was run: (§1)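 Recombinant human MARK4 was incubated 2 h at 37 °C with 1 mM cold ATP plus [γ-32P]ATP (222 TBq mmol−1), with or without compound. Released 32Pi was separated from ATP by TLC, and spots were quantified as % ATP hydrolysis relative to a 100 nM enzyme positive control. Screening was at a single 10 μM; dose-response used 0.5−10 μM.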

HepG2 [2] = assay: Induction of apoptosis in human HepG2 cells assessed as apoptotic cells at IC50 after 24 hrs by annexin V-FITC/propidium iodide staining based Flow cytometric analysis (reference value: 2.68%); format: functional
HepG2 [3] = assay: Induction of cell cycle arrest in human HepG2 cells assessed as accumulation at S phase at IC50 after 24 hrs by propidium iodide staining based Flow cytometric analysis (reference value: 15%); format: functional
MCF7 [4] = assay: Induction of cell cycle arrest in human MCF7 cells assessed as accumulation at S phase at IC50 after 24 hrs by propidium iodide staining based Flow cytometric analysis (reference value: 20%); format: functional
[5] = molecular target: T1, MAP/microtubule affinity-regulating kinase 4 (Homo sapiens); assay: Inhibition of MARK4 in human HepG2 cells assessed as reduction in ROS level at IC50 after 5 to 6 hrs by DCFDA staining using spectroflourimetric analysis; format: cell-based
[6] = molecular target: T1, MAP/microtubule affinity-regulating kinase 4 (Homo sapiens); assay: Inhibition of MARK4 in human SH-SY5Y cells assessed as reduction in tau phosphorylation at IC50 after 24 hrs by flow cytometric analysis; format: cell-based
How it was run: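 SH-SY5Y cells were grown in 1:1 EMEM/F12 with 10% FBS and incubated with IC50 compound. After 24 h, about 1 × 10^6 cells were collected, fixed, and stained with anti-tau primary antibody for 2−3 h at 25 °C. Phospho-tau signal was read by flow cytometry against untreated cells.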

[7] = molecular target: T1, MAP/microtubule affinity-regulating kinase 4 (Homo sapiens); assay: Inhibition of MARK4 in human MCF7 cells assessed as reduction in ROS level at IC50 after 5 to 6 hrs by DCFDA staining using spectroflourimetric analysis; format: cell-based
HepG2 [8] = assay: Induction of cell cycle arrest in human HepG2 cells assessed as accumulation at G0/G1 phase at IC50 after 24 hrs by propidium iodide staining based Flow cytometric analysis (reference value: 60%); format: functional
MCF7 [9] = assay: Induction of apoptosis in human MCF7 cells assessed as viable cells at IC50 after 24 hrs by annexin V-FITC/propidium iodide staining based Flow cytometric analysis (reference value: 99.99%); format: functional
HEK293 = assay: Cytotoxicity against human HEK293 cells assessed as reduction in cell viability upto 50 uM after 48 hrs by MTT assay; format: cell-based; conditions: hek293, 48 h
How it was run: (§2)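 Cells plated at 9000−10 000 cells/well, grown 24 h, then exposed to 0−50 μM compound for 48 h at 37 °C in 5% CO2, followed by a standard MTT read-out. HEK-293, MCF-7 and HepG2 were kept in DMEM with 10% heat-inactivated FBS and 1% penicillin−streptomycin. Viability is expressed as % of control, mean ± SD, n = 3. Paclitaxel served as positive control.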

HepG2 [10] = assay: Induction of apoptosis in human HepG2 cells assessed as viable cells at IC50 after 24 hrs by annexin V-FITC/propidium iodide staining based Flow cytometric analysis (reference value: 97.32%); format: functional
MCF7 [11] = assay: Induction of cell cycle arrest in human MCF7 cells assessed as accumulation at G2 phase at IC50 after 24 hrs by propidium iodide staining based Flow cytometric analysis (reference value: 15%); format: functional
MCF7 [12] = assay: Induction of cell cycle arrest in human MCF7 cells assessed as accumulation at G0/G1 phase at IC50 after 24 hrs by propidium iodide staining based Flow cytometric analysis (reference value: 65%); format: functional
MCF7 [13] = assay: Induction of apoptosis in human MCF7 cells assessed as apoptotic cells at IC50 after 24 hrs by annexin V-FITC/propidium iodide staining based Flow cytometric analysis (reference value: 0.01%); format: functional
[14] = molecular target: T1, MAP/microtubule affinity-regulating kinase 4 (Homo sapiens); assay: Binding affinity to recombinant human MARK 4 by fluorescence based Stem-Volme plot analysis
How it was run: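 Intrinsic fluorescence of recombinant MARK4 (10 μM) was titrated with increasing ligand, using excitation at 280 nm and emission recorded from 300−400 nm. Quenching was fitted to a modified Stern−Volmer equation, log(Fo−F)/F = log Ka + n log[L]. Ka came from the intercept and n from the slope. Three independent triplicate titrations were averaged.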

HepG2 [15] = assay: Antiproliferative activity against human HepG2 cells assessed as reduction in cell viability after 48 hrs by MTT assay; format: functional, cell-based; conditions: HepG2, 48 h; how it was run: as §2
MCF7 [16] = assay: Inhibition of cell migration in human MCF7 cells at IC50 after 48 hrs by phase contrast inverted microscopic based wound healing assay; format: functional
MCF7 [17] = assay: Antiproliferative activity against human MCF7 cells assessed as reduction in cell viability after 48 hrs by MTT assay; format: functional, cell-based; conditions: MCF7, 48 h; how it was run: as §2
[18] = molecular target: T1, MAP/microtubule affinity-regulating kinase 4 (Homo sapiens); assay: (§3) Inhibition of recombinant human MARK4 incubated for 2 hrs by [gamma32P]ATP assay; how it was run: as §1
[19] = molecular target: T2, MAP/microtubule affinity-regulating kinase 4 (Homo sapiens, UniProt Q96L34); assay: as §3; how it was run: as §1
T2 sequence (Q96L34 whole entry): T1 sequence (whole entry)

HepG2 [20] = assay: Induction of cell cycle arrest in human HepG2 cells assessed as accumulation at S phase at IC50 after 24 hrs by propidium iodide staining based Flow cytometric analysis (reference value: 25%); format: functional

SMILES: O=c1oc2c(O)c(O)cc3c(=O)oc4c(O)c(O)cc1c4c23
- inhibition [1]: Active

SMILES: COc1c(O)cc2oc3cc(O)c(CC=C(C)C)c(O)c3c(=O)c2c1CC=C(C)C [MANGOSTIN]
- Activity (HepG2 [2]): 19.7%
- Activity (HepG2 [3]): 10%
- Activity (MCF7 [4]): 10%
- inhibition [5]: Active
- inhibition [6]: Active
- inhibition [7]: Active
- Activity (HepG2 [8]): 75%
- Activity (MCF7 [9]): 74.1%
- Activity (HEK293): Non-Toxic
- Activity (HepG2 [10]): 80.3%
- Activity (MCF7 [11]): 7%
- Activity (MCF7 [12]): 83%
- Activity (MCF7 [13]): 25.9%
- Ka [14]: 5.2 ×10⁷ /M
- IC50 (HepG2 [15]): 18.6 µM
- inhibition [1]: Active
- inhibition (MCF7 [16]): Active
- IC50 (MCF7 [17]): 9.95 µM
- inhibition [18]: Dose-dependent effect
- IC50 [19]: 1.77 µM
- Activity (HepG2 [20]): 15%

Reference: ChEMBL document CHEMBL4334459, “Identification of α-Mangostin as a Potential Inhibitor of Microtubule Affinity Regulating Kinase 4” (J Nat Prod, 2019)
